≈ marks a conversion by molar mass, not a printed value.
Key:
[1] = system: Paracoccidioides brasiliensis; assay: Antifungal activity against Paracoccidioides brasiliensis Pb18 by serial dilution method; assay type: functional
[2] = system: Cryptococcus gattii species complex; assay: Antifungal activity against Cryptococcus gattii by two fold serial dilution method; assay type: functional, Cryptococcus bacillisporus
In short: (§1)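 Broth microdilution MIC following CLSI M27-A2 with twofold serial dilutions; strains ATCC 18804 (C. albicans), ATCC 22019 (C. parapsilosis), ATCC 750 (C. tropicalis), ATCC 32608 (C. gattii), kept on Sabouraud dextrose agar at 4 °C. Amphotericin B and trimethoprim/sulfamethoxazole served as positive controls.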

[3] = system: Candida parapsilosis; assay: Antifungal activity against Candida parapsilosis by two fold serial dilution method; assay type: functional; details: Lodderomyces parapsilosis; in short: as §1
[4] = system: Candida tropicalis; assay: Antifungal activity against Candida tropicalis by two fold serial dilution method; assay type: functional; in short: as §1
[5] = system: Candida albicans; assay: Antifungal activity against Candida albicans by two fold serial dilution method; assay type: functional; in short: as §1
[6] = system: Jurkat; assay: Anticancer activity against human Jurkat cells after 48 hrs by MTT assay; assay type: functional, cell-based
In short: (§2)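 HL60 and Jurkat leukemia lines plated at 50,000 and 100,000 cells/well respectively and pre-incubated 24 h at 37 °C, 5% CO2. Compounds dissolved in DMSO and tested over a concentration range of […] for 48 h. Viability read by MTT reduction (4 h), formazan dissolved in acidic isopropanol, OD 590 nm. Values normalized to 0.05% DMSO control; IC50 taken graphically from dose-effect curves. Triplicate, three separate days.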

[7] = system: MCF7; assay: Anticancer activity against human MCF7 cells after 48 hrs by sulforhodamine B assay; assay type: functional, cell-based
In short: (§3)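 Solid tumour lines from NCI (NCI colorimetric protocol), seeded and pre-incubated 24 h at 37 °C, 5% CO2, then exposed to compounds for 48 h. Proteins fixed with trichloroacetic acid, stained with sulforhodamine B, dye dissolved in 10 mM Tris, absorbance at 515 nm compared against initial-density control wells. IC50 from dose-response curves built with 1:2 serial dilutions; duplicate, repeated at least three times.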

[8] = system: HL-60; assay: Anticancer activity against human HL60 cells after 48 hrs by MTT assay; assay type: functional, cell-based; in short: as §2
[9] = system: UACC-62; assay: Anticancer activity against human UACC62 cells after 48 hrs by sulforhodamine B assay; assay type: functional, cell-based; in short: as §3
[10] = system: TK-10; assay: Anticancer activity against human TK10 cells after 48 hrs by sulforhodamine B assay; assay type: functional, cell-based; in short: as §3
[11] = system: Candida tropicalis; assay: Antifungal activity against Candida tropicalis after 2 days by broth microdilution method in presence of 1 M osmotic stabilizer sorbitol; assay type: functional; details: 48 h
[12] = system: Cryptococcus gattii species complex; assay: Antifungal activity against Cryptococcus gattii by two fold serial dilution method after 3 days by broth microdilution method in presence of 1 M osmotic stabilizer sorbitol; assay type: functional, Cryptococcus bacillisporus; details: 72 h
[13] = system: Paracoccidioides brasiliensis; assay: Antifungal activity against Paracoccidioides brasiliensis Pb18 after 10 days by broth microdilution method in presence of 1 M osmotic stabilizer sorbitol; assay type: functional; details: 240 h
[14] = Homo sapiens, Jurkat, 48 h, read-out: IC50
[15] = Homo sapiens, MCF7, 48 h, read-out: IC50
[16] = Homo sapiens, HL-60, 48 h, read-out: IC50
[17] = Homo sapiens, UACC-62, 48 h, read-out: IC50
[18] = Homo sapiens, TK-10, 48 h, read-out: IC50

SMILES | MIC [1] [µg/mL] | MIC [2] [µg/mL] | MIC [3] [µg/mL] | MIC [4] [µg/mL] | MIC [5] [µg/mL] | IC50 [6, 14] [µg/mL] | IC50 [7, 15] [µg/mL] | IC50 [8, 16] [µg/mL] | IC50 [9, 17] [µg/mL] | IC50 [10, 18] [µg/mL] | IC50 ([6]; jurkat) | IC50 ([7]; mcf7) | MIC [11] [µg/mL] | MIC [12] [µg/mL] | MIC [13] [µg/mL] | IC50 ([9]; uacc-62) | IC50 ([10]; tk-10) | IC50 ([8]; hl-60)
O=C(/C=C/c1ccc2c(ccc[n+]2[O-])c1)c1ccc([N+](=O)[O-])cc1 | 500 (≈ 1560 µM) | > 500 | > 500 | > 500 | > 500 | – | – | – | – | – | – | – | – | – | – | – | – | –
O=C(/C=C/c1ccc2c(ccc[n+]2[O-])c1)c1ccc(Br)cc1 | 62.5 (≈ 176 µM) | 62.5 (≈ 176 µM) | > 500 | > 500 | > 500 | 65.5 (≈ 185 µM) | 6.6 (≈ 18.6 µM) | 2.6 (≈ 7.34 µM) | 4.7 (≈ 13.3 µM) | 1.1 (≈ 3.11 µM) | – | – | – | – | – | – | – | –
Cc1ccc(C(=O)/C=C/c2ccc3ncccc3c2)cc1 | 7.8 (≈ 28.5 µM) | > 500 | > 500 | > 500 | > 500 | – | – | 8.28 (≈ 30.3 µM) | – | – | Not Active | Not Active | > 31.2 | > 31.2 | 7.8 | Not Active | Not Active | –
C[n+]1cccc2cc(/C=C/C(=O)c3ccc(Cl)cc3)ccc21.[I-] | 125 | 15.6 | > 500 | 31.2 | 500 | 4.9 | – | 9.9 | – | – | – | Not Active | 31.2 | 15.6 | > 31.2 | Not Active | Not Active | –
O=C(/C=C/c1ccc2ncccc2c1)c1ccc(Cl)cc1 | 62.5 (≈ 213 µM) | > 500 | > 500 | > 500 | > 500 | 15 (≈ 51.1 µM) | 0.96 (≈ 3.27 µM) | 8.8 (≈ 30 µM) | – | – | – | – | – | – | – | Not Active | Not Active | –
O=C(/C=C/c1ccc2ncccc2c1)c1ccc(Br)cc1 | > 500 | > 500 | > 500 | > 500 | > 500 | – | – | – | – | – | – | – | – | – | – | – | – | –
O=C(/C=C/c1ccc2c(ccc[n+]2[O-])c1)c1ccc(F)cc1 | 1.9 (≈ 6.48 µM) | 62.5 (≈ 213 µM) | > 500 | > 500 | > 500 | 71.9 (≈ 245 µM) | 4.3 (≈ 14.7 µM) | – | 2.75 (≈ 9.38 µM) | 0.19 (≈ 0.648 µM) | – | – | > 31.2 | > 31.2 | 1.9 | – | – | Not Active
O=C(/C=C/c1ccc2ncccc2c1)c1ccc(F)cc1 | 7.8 (≈ 28.1 µM) | 500 (≈ 1800 µM) | > 500 | > 500 | > 500 | 26.5 (≈ 95.6 µM) | 6.3 (≈ 22.7 µM) | 20.8 (≈ 75 µM) | 5.6 (≈ 20.2 µM) | 1 (≈ 3.61 µM) | – | – | > 31.2 | > 31.2 | 7.8 | – | – | –
C[n+]1cccc2cc(/C=C/C(=O)c3ccc([N+](=O)[O-])cc3)ccc21.[I-] | 250 | 31.2 | > 500 | 250 | > 500 | – | – | – | – | – | Not Active | Not Active | > 31.2 | 62.5 | > 31.2 | Not Active | Not Active | Not Active
COc1ccc(C(=O)/C=C/c2ccc3c(ccc[n+]3C)c2)cc1.[I-] | 125 | 31.2 | 125 | 62.5 | 62.5 | 11.9 | – | 25.2 | – | – | – | Not Active | > 31.2 | 62.5 | > 31.2 | Not Active | Not Active | –
C[n+]1cccc2cc(/C=C/C(=O)c3ccc(Br)cc3)ccc21.[I-] | 31.2 | 7.8 | 125 | 15.6 | 250 | 7.3 | – | – | – | – | – | Not Active | 15.6 | 7.8 | 31.2 | Not Active | Not Active | Not Active
Cc1ccc(C(=O)/C=C/c2ccc3c(ccc[n+]3[O-])c2)cc1 | 125 (≈ 432 µM) | 500 (≈ 1730 µM) | > 500 | > 500 | > 500 | 32.5 (≈ 112 µM) | 8.3 (≈ 28.7 µM) | 20.3 (≈ 70.2 µM) | 5.3 (≈ 18.3 µM) | 1 (≈ 3.46 µM) | – | – | – | – | – | – | – | –

From ChEMBL document CHEMBL1828502, “Quinolinyl and quinolinyl N-oxide chalcones: synthesis, antifungal and cytotoxic activities” (Eur J Med Chem, 2011)
